Assay results: ChEMBL document CHEMBL1152649, “Synthesis, cytotoxicity and human telomerase inhibition activities of a series of 1,2-heteroannelated anthraquinones and anthra[1,2-d]imidazole-6,11-dione homologues” (2009)

Tests used:
SF-268 = assay: Antiproliferative activity against human SF268 cells assessed as cell growth at 10 uM; assay type: functional; conditions: read-out: Activity
Summary of the method: (§1)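 NCI 60 cell line panel, single-dose screen (10^-5 M) run by the developmental therapeutics program protocol. Results are given as growth percent of treated cells relative to untreated control cells for each line.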

[1] = Antiproliferative activity against human RPMI8266 cells assessed as cell growth at 10 uM; assay type: functional; conditions: read-out: Activity; summary of the method: as §1
HCT-116 = assay: Antiproliferative activity against human HCT116 cells assessed as cell growth at 10 uM; assay type: functional; conditions: read-out: Activity; summary of the method: as §1
SNB-75 = assay: Antiproliferative activity against human SNB75 cells assessed as cell growth at 10 uM; assay type: functional; conditions: read-out: Activity
Summary of the method: (§2)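 NCI 60 cell line panel, single dose (10^-5 M), run per the Developmental Therapeutics Program protocol (one dose mean graph). Each result is the growth percentage of treated cells relative to untreated control cells.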

MDA-MB-435 = assay: Antiproliferative activity against human MDA-MB-435 cells assessed as cell growth at 10 uM; assay type: functional; conditions: read-out: Activity; summary of the method: as §1
OVCAR-8 = assay: Antiproliferative activity against human OVCAR8 cells assessed as cell growth at 10 uM; assay type: functional; conditions: read-out: Activity; summary of the method: as §1
NCI/ADR-RES = assay: Antiproliferative activity against human NCI/ADR-RES cells assessed as cell growth at 10 uM; assay type: functional; conditions: read-out: Activity; summary of the method: as §1
SF-295 = assay: Antiproliferative activity against human SF295 cells assessed as cell growth at 10 uM; assay type: functional; conditions: read-out: Activity; summary of the method: as §1
[2] = Antiproliferative activity against human Hs 578T cells assessed as cell growth at 10 uM; assay type: functional; conditions: read-out: Activity; summary of the method: as §1
UACC-257 = assay: Antiproliferative activity against human UACC257 cells assessed as cell growth at 10 uM; assay type: functional; conditions: read-out: Activity; summary of the method: as §2
NCI-H322M = assay: Antiproliferative activity against human NCI-H322M cells assessed as cell growth at 10 uM; assay type: functional; conditions: read-out: Activity; summary of the method: as §1
NCI-H460 = assay: Antiproliferative activity against human NCI-H460 cells assessed as cell growth at 10 uM; assay type: functional; conditions: read-out: Activity; summary of the method: as §1
HOP-92 = assay: Antiproliferative activity against human HOP92 cells assessed as cell growth at 10 uM; assay type: functional; conditions: read-out: Activity; summary of the method: as §1
OVCAR-3 = assay: Antiproliferative activity against human OVCAR-3 cells assessed as cell growth at 10 uM; assay type: functional; conditions: read-out: Activity; summary of the method: as §1
[3] = Cytotoxicity against human H1299 cells at 100 uM after 48 hrs by MTT assay; assay type: functional; conditions: NCI-H1299, 48 h
Summary of the method: (§3)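 H1299 non-small cell lung cancer cells were grown in RPMI 1640 with 10% FBS, penicillin and streptomycin at 37 °C under 5% CO2. About 2 × 10³ cells per well were seeded and left 24 h. Compounds were dissolved fresh in DMSO, diluted into complete medium and applied for 48 h. MTT was then added for 4 h at 37 °C, followed by lysis buffer (20% SDS, 50% DMF) for 16 h, and absorbance was read at 550 nm.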

SNB-19 = assay: Antiproliferative activity against human SNB19 cells assessed as cell growth at 10 uM; assay type: functional; conditions: read-out: Activity; summary of the method: as §1
[4] = Cytotoxicity against human H1299 cells at 1 uM after 48 hrs by MTT assay; assay type: functional; conditions: NCI-H1299, 48 h; summary of the method: as §3
ACHN = assay: Antiproliferative activity against human ACHN cells assessed as cell growth at 10 uM; assay type: functional; conditions: read-out: Activity; summary of the method: as §1
OVCAR-4 = assay: Antiproliferative activity against human OVCAR4 cells assessed as cell growth at 10 uM; assay type: functional; conditions: read-out: Activity; summary of the method: as §1
NCI-H23 = assay: Antiproliferative activity against human NCI-H23 cells assessed as cell growth at 10 uM; assay type: functional; conditions: read-out: Activity; summary of the method: as §1
CCRF-CEM = assay: Antiproliferative activity against human CCRF-CEM cells assessed as cell growth at 10 uM; assay type: functional; conditions: read-out: Activity; summary of the method: as §1
MDA-MB-231 = assay: Antiproliferative activity against human MDA-MB-231 cells assessed as cell growth at 10 uM; assay type: functional; conditions: read-out: Activity; summary of the method: as §1
[5] = molecular target: Telomerase reverse transcriptase (Homo sapiens) (UniProt O14746); assay: Inhibition of TERT in human H1299 cells assessed as residual transcriptional activity at 10 uM after 24 hrs by SEAP reporter gene assay; values are per cent of control
Sequence of Telomerase reverse transcriptase (Homo sapiens) (O14746 whole entry): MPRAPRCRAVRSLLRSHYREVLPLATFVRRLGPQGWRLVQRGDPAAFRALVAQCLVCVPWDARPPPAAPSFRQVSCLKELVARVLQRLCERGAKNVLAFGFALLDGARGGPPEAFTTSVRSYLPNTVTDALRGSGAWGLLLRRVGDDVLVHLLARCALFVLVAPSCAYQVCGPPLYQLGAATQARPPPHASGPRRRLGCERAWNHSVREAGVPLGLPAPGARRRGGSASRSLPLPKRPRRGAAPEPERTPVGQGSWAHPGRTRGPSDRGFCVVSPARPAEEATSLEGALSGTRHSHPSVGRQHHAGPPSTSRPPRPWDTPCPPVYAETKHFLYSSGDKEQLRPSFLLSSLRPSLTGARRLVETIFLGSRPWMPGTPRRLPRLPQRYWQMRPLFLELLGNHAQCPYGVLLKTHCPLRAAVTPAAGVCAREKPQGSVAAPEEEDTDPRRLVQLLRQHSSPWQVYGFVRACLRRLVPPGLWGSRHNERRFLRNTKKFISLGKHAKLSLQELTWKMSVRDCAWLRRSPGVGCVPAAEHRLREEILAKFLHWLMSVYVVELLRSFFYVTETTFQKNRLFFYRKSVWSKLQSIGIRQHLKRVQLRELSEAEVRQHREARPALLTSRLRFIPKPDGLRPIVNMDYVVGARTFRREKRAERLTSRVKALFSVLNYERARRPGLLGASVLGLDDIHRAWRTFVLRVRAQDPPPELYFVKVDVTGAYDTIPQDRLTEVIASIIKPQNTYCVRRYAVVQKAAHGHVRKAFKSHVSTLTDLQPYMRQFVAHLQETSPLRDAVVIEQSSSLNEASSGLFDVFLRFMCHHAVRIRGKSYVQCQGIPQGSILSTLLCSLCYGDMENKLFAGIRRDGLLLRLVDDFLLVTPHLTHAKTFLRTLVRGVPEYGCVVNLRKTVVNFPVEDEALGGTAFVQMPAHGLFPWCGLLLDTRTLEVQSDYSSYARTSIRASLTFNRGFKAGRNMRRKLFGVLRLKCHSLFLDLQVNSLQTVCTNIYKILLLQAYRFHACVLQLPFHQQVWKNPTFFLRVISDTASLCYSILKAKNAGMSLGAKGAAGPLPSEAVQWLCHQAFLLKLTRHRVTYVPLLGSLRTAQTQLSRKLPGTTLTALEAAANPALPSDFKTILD

CAKI-1 = assay: Antiproliferative activity against human Caki1 cells assessed as cell growth at 10 uM; assay type: functional; conditions: read-out: Activity; summary of the method: as §1
PC-3 = assay: Antiproliferative activity against human PC3 cells assessed as cell growth at 10 uM; assay type: functional; conditions: read-out: Activity; summary of the method: as §1
K562 = assay: Antiproliferative activity against human K562 cells assessed as cell growth at 10 uM; assay type: functional; conditions: read-out: Activity; summary of the method: as §1
U-251 = assay: Antiproliferative activity against human U251 cells assessed as cell growth at 10 uM; assay type: functional; conditions: read-out: Activity; summary of the method: as §2
[6] = Cytotoxicity against human H1299 cells at 10 uM after 48 hrs by MTT assay; assay type: functional; conditions: NCI-H1299, 48 h; summary of the method: as §3
COLO 205 = assay: Antiproliferative activity against human COLO205 cells assessed as cell growth at 10 uM; assay type: functional; conditions: read-out: Activity; summary of the method: as §1
TK-10 = assay: Antiproliferative activity against human TK10 cells assessed as cell growth at 10 uM; assay type: functional; conditions: read-out: Activity; summary of the method: as §2
HL-60(TB) = assay: Antiproliferative activity against human HL-60(TB) cells assessed as cell growth at 10 uM; assay type: functional; conditions: read-out: Activity
Summary of the method: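 NCI Developmental Therapeutics Program 60-cell-line one-dose screen at 10^-5 M. Readout is growth percentage of treated cells relative to untreated control cells.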

Malme-3M = assay: Antiproliferative activity against human MALME-3M cells assessed as cell growth at 10 uM; assay type: functional; conditions: read-out: Activity; summary of the method: as §1
SN12C = assay: Antiproliferative activity against human SN12C cells assessed as cell growth at 10 uM; assay type: functional; conditions: read-out: Activity; summary of the method: as §1
HCC 2998 = assay: Antiproliferative activity against human HCC2998 cells assessed as cell growth at 10 uM; assay type: functional; conditions: read-out: Activity; summary of the method: as §1
SR = assay: Antiproliferative activity against human SR cells assessed as cell growth at 10 uM; assay type: functional; conditions: read-out: Activity; summary of the method: as §2
OVCAR-5 = assay: Antiproliferative activity against human OVCAR5 cells assessed as cell growth at 10 uM; assay type: functional; conditions: read-out: Activity; summary of the method: as §1
T47D = assay: Antiproliferative activity against human T47D cells assessed as cell growth at 10 uM; assay type: functional; conditions: read-out: Activity; summary of the method: as §2
HOP-62 = assay: Antiproliferative activity against human HOP62 cells assessed as cell growth at 10 uM; assay type: functional; conditions: read-out: Activity; summary of the method: as §1
M14 = assay: Antiproliferative activity against human M14 cells assessed as cell growth at 10 uM; assay type: functional; conditions: read-out: Activity; summary of the method: as §1
SK-MEL-28 = assay: Antiproliferative activity against human SK-MEL-28 cells assessed as cell growth at 10 uM; assay type: functional; conditions: read-out: Activity; summary of the method: as §1
A498 = assay: Antiproliferative activity against human A498 cells assessed as cell growth at 10 uM; assay type: functional; conditions: read-out: Activity; summary of the method: as §1
A549 = assay: Antiproliferative activity against human A549 cells assessed as cell growth at 10 uM; assay type: functional; conditions: read-out: Activity; summary of the method: as §1
UO-31 = assay: Antiproliferative activity against human UO31 cells assessed as cell growth at 10 uM; assay type: functional; conditions: read-out: Activity; summary of the method: as §2
NCI-H522 = assay: Antiproliferative activity against human NCI-H522 cells assessed as cell growth at 10 uM; assay type: functional; conditions: read-out: Activity; summary of the method: as §1
LOX IMVI = assay: Antiproliferative activity against human LOXIMVI cells assessed as cell growth at 10 uM; assay type: functional; conditions: read-out: Activity; summary of the method: as §1
SK-MEL-5 = assay: Antiproliferative activity against human SK-MEL-5 cells assessed as cell growth at 10 uM; assay type: functional; conditions: read-out: Activity; summary of the method: as §1
786-0 = assay: Antiproliferative activity against human 786-0 cells assessed as cell growth at 10 uM; assay type: functional; conditions: read-out: Activity; summary of the method: as §1
SK-MEL-2 = assay: Antiproliferative activity against human SK-MEL-2 cells assessed as cell growth at 10 uM; assay type: functional; conditions: read-out: Activity; summary of the method: as §1

CN(C)c1ccc(-c2nc3ccc4c(c3[nH]2)C(=O)c2ccccc2C4=O)cc1
growth at 10 µM (SF-268): 95.4% | growth at 10 µM [1]: 78.4% | growth at 10 µM (HCT-116): 100% | growth at 10 µM (SNB-75): 93.1% | growth at 10 µM (MDA-MB-435): 106% | growth at 10 µM (OVCAR-8): 111% | growth at 10 µM (NCI/ADR-RES): 108% | growth at 10 µM (SF-295): 159% | growth at 10 µM [2]: 109% | growth at 10 µM (UACC-257): 103% | growth at 10 µM (NCI-H322M): 94.8% | growth at 10 µM (NCI-H460): 101% | growth at 10 µM (HOP-92): 89.9% | growth at 10 µM (OVCAR-3): 111% | viability at 100 µM [3]: 22% | growth at 10 µM (SNB-19): 127% | viability at 1 µM [4]: 88% | growth at 10 µM (ACHN): 96.2% | growth at 10 µM (OVCAR-4): 98.3% | growth at 10 µM (NCI-H23): 93.8% | growth at 10 µM (CCRF-CEM): 63.9% | growth at 10 µM (MDA-MB-231): 94.4% | residual activity [5]: 73% | growth at 10 µM (CAKI-1): 108% | growth at 10 µM (PC-3): 82.4% | growth at 10 µM (K562): 96.1% | growth at 10 µM (U-251): 102% | viability at 10 µM [6]: 62% | growth at 10 µM (COLO 205): 208% | growth at 10 µM (TK-10): 116% | growth at 10 µM (HL-60(TB)): 89.7% | growth at 10 µM (Malme-3M): 110% | growth at 10 µM (SN12C): 94.5% | growth at 10 µM (HCC 2998): 109% | growth at 10 µM (SR): 118% | growth at 10 µM (OVCAR-5): 117% | growth at 10 µM (T47D): 119% | growth at 10 µM (HOP-62): 102% | growth at 10 µM (M14): 113% | growth at 10 µM (SK-MEL-28): 96.8% | growth at 10 µM (A498): 86.1% | growth at 10 µM (A549): 113% | growth at 10 µM (UO-31): 75.5% | growth at 10 µM (NCI-H522): 87.1% | growth at 10 µM (LOX IMVI): 90.5% | growth at 10 µM (SK-MEL-5): 93.8% | growth at 10 µM (786-0): 109% | growth at 10 µM (SK-MEL-2): 73.2%
